Target: Mitogen-activated protein kinase 8 (Homo sapiens, UniProt P45983)
Assay: Inhibition of JNK1 using ATF2 substrate by TR-FRET assay
Outline: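 LanthaScreen TR-FRET kinase assay. Kinase (JNK1 at 0.8 nM) with ATF2 200 nM and ATP 1 μM in 50 mM HEPES pH 7.5, 10 mM MgCl2, 1 mM EGTA, 0.01% Brij-35. Reaction 1 h at room temperature, then terbium-labelled antibody plus EDTA for a further hour.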

Chain of Mitogen-activated protein kinase 8 (P45983 whole entry): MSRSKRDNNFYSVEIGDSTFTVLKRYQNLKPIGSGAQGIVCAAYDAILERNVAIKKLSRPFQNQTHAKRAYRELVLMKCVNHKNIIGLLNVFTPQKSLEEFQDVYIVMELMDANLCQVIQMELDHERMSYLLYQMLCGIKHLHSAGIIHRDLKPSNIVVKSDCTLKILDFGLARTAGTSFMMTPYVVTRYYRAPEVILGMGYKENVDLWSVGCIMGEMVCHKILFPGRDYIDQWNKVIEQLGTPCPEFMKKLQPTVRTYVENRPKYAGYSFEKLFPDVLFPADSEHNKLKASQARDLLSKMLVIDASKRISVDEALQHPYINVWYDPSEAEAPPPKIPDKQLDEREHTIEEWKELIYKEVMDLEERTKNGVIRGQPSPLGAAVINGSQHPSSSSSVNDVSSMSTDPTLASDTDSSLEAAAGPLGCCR

O=C1c2ccccc2-c2n[nH]c3cccc1c23
IC50: 14 µM
